Laboratory results from ChEMBL document CHEMBL4118192, “BET bromodomain ligands: Probing the WPF shelf to improve BRD4 bromodomain affinity and metabolic stability” (Bioorg Med Chem, 2018).

Key:
Type in all cases: functional
A498 [1] = experiment: Growth inhibition of human A498 cells after 48 hrs by SRB assay; conditions: A498, 48 h
Summary of the method: (§1)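 In-house assay. Cells were seeded into 96-well plates at a density for exponential growth and treated with a concentration range for 48 h. They were then fixed in 10% (w/v) TCA and stained with sulforhodamine B. The 50% growth-inhibitory concentration relative to control cells was calculated as the mean of three repeats ± standard deviation.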

MCF7 = experiment: Growth inhibition of human MCF7 cells after 48 hrs by SRB assay; conditions: MCF7, 48 h; summary of the method: as §1
RPMI-8226 [2] = experiment: Growth inhibition of human RPMI8226 cells at 10 uM after 48 hrs by sulforhodamine B assay relative to control; conditions: RPMI-8226, 48 h, read-out: GI
Summary of the method: (§2)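 NCI-60 human cancer cell line screen, single-dose pass: cells exposed to 10 μM for 48 h. Cellular protein content read out by sulforhodamine B staining, and growth inhibition expressed relative to untreated control.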

NCI-H23 = experiment: Growth inhibition of human NCI-H23 cells at 10 uM after 48 hrs by sulforhodamine B assay relative to control; conditions: NCI-H23, 48 h, read-out: GI; summary of the method: as §2
NCI-H460 [3] = experiment: Growth inhibition of human NCI-H460 cells at 10 uM after 48 hrs by sulforhodamine B assay relative to control; conditions: NCI-H460, 48 h, read-out: GI; summary of the method: as §2
HCT-15 = experiment: Growth inhibition of human HCT15 cells at 10 uM after 48 hrs by sulforhodamine B assay relative to control; conditions: HCT-15, 48 h, read-out: GI
Summary of the method: (§3)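 NCI-60 single-dose screen at 10 μM for 48 h. Percent growth inhibition was measured by sulforhodamine B staining of cellular protein.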

KM12 = experiment: Growth inhibition of human KM12 cells at 10 uM after 48 hrs by sulforhodamine B assay relative to control; conditions: KM12, 48 h, read-out: GI; summary of the method: as §3
SF-539 [4] = experiment: Growth inhibition of human SF539 cells at 10 uM after 48 hrs by sulforhodamine B assay relative to control; conditions: SF-539, 48 h, read-out: GI; summary of the method: as §2
SNB-19 [5] = experiment: Growth inhibition of human SNB19 cells at 10 uM after 48 hrs by sulforhodamine B assay relative to control; conditions: SNB-19, 48 h, read-out: GI; summary of the method: as §2
SK-MEL-2 = experiment: Growth inhibition of human SK-MEL-2 cells at 10 uM after 48 hrs by sulforhodamine B assay relative to control; conditions: SK-MEL-2, 48 h, read-out: GI; summary of the method: as §2
SK-MEL-5 = experiment: Growth inhibition of human SK-MEL-5 cells at 10 uM after 48 hrs by sulforhodamine B assay relative to control; conditions: SK-MEL-5, 48 h, read-out: GI; summary of the method: as §2
OVCAR-5 = experiment: Growth inhibition of human OVCAR5 cells at 10 uM after 48 hrs by sulforhodamine B assay relative to control; conditions: OVCAR-5, 48 h, read-out: GI; summary of the method: as §2
A498 [6] = experiment: Growth inhibition of human A498 cells at 10 uM after 48 hrs by sulforhodamine B assay relative to control; conditions: A498, 48 h, read-out: GI; summary of the method: as §3
ACHN = experiment: Growth inhibition of human ACHN cells at 10 uM after 48 hrs by sulforhodamine B assay relative to control; conditions: read-out: GI; summary of the method: as §3
CAKI-1 = experiment: Growth inhibition of human CAKI-1 cells at 10 uM after 48 hrs by sulforhodamine B assay relative to control; conditions: CAKI-1, 48 h, read-out: GI; summary of the method: as §3
CCRF-CEM = experiment: Growth inhibition of human CCRF-CEM cells after 48 hrs by sulforhodamine B assay
Summary of the method: (§4)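 NCI-60 panel screen. Cells were exposed for 48 h at five concentrations between 10 nM and 100 μM. Cellular protein was read by sulforhodamine B staining, and GI50 and total growth inhibition (TGI) concentrations were derived.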

HL-60(TB) = experiment: Growth inhibition of human HL-60(TB) cells after 48 hrs by sulforhodamine B assay; conditions: HL-60, 48 h
Summary of the method: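 NCI-60 human cancer cell line screen, five concentrations from 10 nM to 100 μM. Growth measured by sulforhodamine B staining of cellular protein content. GI50 derived, with TGI where reached below 100 μM.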

K562 = experiment: Growth inhibition of human K562 cells after 48 hrs by sulforhodamine B assay; conditions: K562, 48 h; summary of the method: as §4
RPMI-8226 [7] = experiment: Growth inhibition of human RPMI8226 cells after 48 hrs by sulforhodamine B assay; conditions: RPMI-8226, 48 h
Summary of the method: (§5)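 NCI-60 panel follow-up: five concentrations from 10 nM to 100 μM, 48 h exposure. Growth read by sulforhodamine B protein staining. GI50 derived from the concentration-response, with the concentration for total growth inhibition (TGI) also recorded when below 100 μM.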

SR = experiment: Growth inhibition of human SR cells after 48 hrs by sulforhodamine B assay
Summary of the method: (§6)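 NCI-60 panel cells treated at five concentrations from 10 nM to 100 μM for 48 h. Read-out by sulforhodamine B protein stain. GI50 and total growth inhibition (TGI, if below 100 μM) taken from the concentration-response data.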

A549 = experiment: Growth inhibition of human A549/ATCC cells after 48 hrs by sulforhodamine B assay; conditions: A549, 48 h; summary of the method: as §4
HOP-62 = experiment: Growth inhibition of human HOP62 cells after 48 hrs by sulforhodamine B assay; conditions: HOP-62, 48 h; summary of the method: as §4
HOP-92 = experiment: Growth inhibition of human HOP92 cells after 48 hrs by sulforhodamine B assay; conditions: HOP-92, 48 h; summary of the method: as §4
NCI-H460 [8] = experiment: Growth inhibition of human NCI-H460 cells after 48 hrs by sulforhodamine B assay; conditions: NCI-H460, 48 h; summary of the method: as §5
HCT-116 = experiment: Growth inhibition of human HCT116 cells after 48 hrs by sulforhodamine B assay; conditions: HCT-116, 48 h; summary of the method: as §4
SW-620 = experiment: Growth inhibition of human SW620 cells after 48 hrs by sulforhodamine B assay; conditions: SW-620, 48 h; summary of the method: as §6
SF-539 [9] = experiment: Growth inhibition of human SF539 cells after 48 hrs by sulforhodamine B assay; conditions: SF-539, 48 h; summary of the method: as §5
SNB-19 [10] = experiment: Growth inhibition of human SNB19 cells after 48 hrs by sulforhodamine B assay; conditions: SNB-19, 48 h; summary of the method: as §5
M14 = experiment: Growth inhibition of human M14 cells after 48 hrs by sulforhodamine B assay; conditions: M14, 48 h; summary of the method: as §4
MDA-MB-435 = experiment: Growth inhibition of human MDA-MB-435 cells after 48 hrs by sulforhodamine B assay; conditions: MDA-MB-435, 48 h; summary of the method: as §4
IGROV-1 = experiment: Growth inhibition of human IGROV1 cells after 48 hrs by sulforhodamine B assay; conditions: IGROV-1, 48 h; summary of the method: as §4
SK-OV-3 = experiment: Growth inhibition of human SKOV3 cells after 48 hrs by sulforhodamine B assay; conditions: SK-OV-3, 48 h; summary of the method: as §5
RXF 393 = experiment: Growth inhibition of human RXF393 cells after 48 hrs by sulforhodamine B assay; conditions: RXF 393, 48 h; summary of the method: as §5
MDA-MB-468 = experiment: Growth inhibition of human MDA-MB-468 cells after 48 hrs by sulforhodamine B assay; conditions: MDA-MB-468, 48 h; summary of the method: as §5

Compound	GI50 (A498 [1]) [µM]	TGI (A498 [1]) [µM]	GI50 (MCF7) [µM]	inhibition of growth at 10 µM (RPMI-8226 [2]) [%]	inhibition of growth at 10 µM (NCI-H23) [%]	inhibition of growth at 10 µM (NCI-H460 [3]) [%]	inhibition of growth at 10 µM (HCT-15) [%]	inhibition of growth at 10 µM (KM12) [%]	inhibition of growth at 10 µM (SF-539 [4]) [%]	inhibition of growth at 10 µM (SNB-19 [5]) [%]	inhibition of growth at 10 µM (SK-MEL-2) [%]	inhibition of growth at 10 µM (SK-MEL-5) [%]	inhibition of growth at 10 µM (OVCAR-5) [%]	inhibition of growth at 10 µM (A498 [6]) [%]	inhibition of growth at 10 µM (ACHN) [%]	inhibition of growth at 10 µM (CAKI-1) [%]	GI50 (CCRF-CEM) [µM]	GI50 (HL-60(TB)) [µM]	GI50 (K562) [µM]	GI50 (RPMI-8226 [7]) [µM]	other results
Cc1noc(C)c1-c1cc(O)cc(C(O)c2ccccc2)c1 (stereo unspecified)	1.58 to 2.6	20.3	1.25 to 1.7	85.1	31.9	32.8	63.3	46.9	37.5	47.3	39.6	45.8	26.7	103	39.4	76.2	14.8	2.17	8.69	1.94	TGI (HL-60(TB)): 22.7 µM; TGI (RPMI-8226 [7]): 9.7 µM; GI50 (SR): 1.01 µM; GI50 (A549): 22.4 µM; GI50 (HOP-62): 4.89 µM; GI50 (HOP-92): 1.02 µM; TGI (HOP-92): 72.9 µM; GI50 (NCI-H460 [8]): 25.1 µM; GI50 (HCT-116): 7.08 µM; GI50 (SW-620): 24.5 µM; GI50 (SF-539 [9]): 4.56 µM; GI50 (SNB-19 [10]): 5.69 µM; GI50 (M14): 4.48 µM; GI50 (MDA-MB-435): 3.48 µM; GI50 (IGROV-1): 23.2 µM; GI50 (SK-OV-3): 7.01 µM; GI50 (RXF 393): 17.2 µM; GI50 (MDA-MB-468): 1.89 µM; TGI (MDA-MB-468): 40.6 µM
COc1ccccc1S(=O)(=O)Nc1ccc2c(c1)CN(C)C(=O)N2	1.8	6	1.5	95.7	43.3	44.2	59.2	55	49.9	45.9	52.4	59.5	25.5	103	65.3	78.8	7.8	3.4	4.6	2.2	GI50 (SR): 3.7 µM; GI50 (A549): 19.5 µM; GI50 (HOP-62): 2.5 µM; GI50 (HOP-92): 1.2 µM; TGI (HOP-92): 70.8 µM; GI50 (NCI-H460 [8]): 9.3 µM; GI50 (HCT-116): 4.5 µM; GI50 (SW-620): 12 µM; GI50 (SF-539 [9]): 4.5 µM; GI50 (SNB-19 [10]): 4.8 µM; GI50 (M14): 2.9 µM; GI50 (MDA-MB-435): 2.6 µM; GI50 (IGROV-1): 6.3 µM; GI50 (SK-OV-3): 4.9 µM; GI50 (RXF 393): 7.9 µM; GI50 (MDA-MB-468): 1.5 µM; TGI (MDA-MB-468): 47.9 µM
